Source: ChEMBL document CHEMBL5154945, “Discovery and Optimization of Pyrrolopyrimidine Derivatives as Selective Disruptors of the Perinucleolar Compartment, a Marker of Tumor Progression toward Metastasis” (J Med Chem, 2022)

Columns and labels:
PC-3M = experiment: Anticancer activity in human PC-3M cells expressing PTB/GFP fusion protein assessed as perinucleolar compartment disassembly and measured after 24 hrs by Hoechst 33342 staining based microscopic method; format: functional, cell-based
How it was run: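 Imaged by high-content microscopy. Nuclei with PNC spots ≥3 and >0 scored positive. PNC prevalence % = PNC-positive nuclei/total nuclei ×100, normalized to DMSO (0% activity) and 0% PNC (−100%). IC50 from concentration-response.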

[1] = Microsomal stability in CD1 mouse liver microsomes assessed as half life measured upto 60 mins in presence of NADPH by LC-MS analysis; conditions: CD1, mouse, liver microsomes
[2] = Cmax in female BALB/c mouse at 5 mg/kg, ip at 30 min by LC-MS/MS analysis; format: ADME, organism-based; parameters: time 30 min, dose 5 mg/kg, route ip; conditions: in vivo, 0.5 h
How it was run: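 Fed female BALB/c mice, about 6–8 weeks old and 25–30 g, received a single IP dose of 5 or 25 mpk in NMP/PEG400/HP-β-CD aqueous vehicle (0.5 mg/mL for the 5 mpk dose). Three mice per time point were sampled up to 48 h by retro-orbital bleed under isoflurane into K2EDTA. Plasma was spun at 2000 g, 4 °C, frozen at -80 °C, and assayed by LC/MS/MS.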

[3] = AUC (0 to 48 hrs) in female BALB/c mouse at 5 mg/kg, ip at 48 hrs by LC-MS/MS analysis; format: ADME, organism-based; parameters: time 48 hrs, dose 5 mg/kg, route ip; conditions: in vivo
How it was run: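 Fed female BALB/c mice, about 6–8 weeks old and 25–30 g, received a single IP dose. The vehicle was 5-10% NMP + 20% PEG400 + 70-75% (25% HP-β-CD in water), with the drug at 2.5/0.5 mg/mL. Blood was taken by retro-orbital puncture under isoflurane into K2EDTA tubes, 3 mice per time point, over 48 h. Plasma was prepared at 2000 g, 5 min, 4 °C, and measured by LC/MS/MS.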

HL-60(TB) = experiment: Anticancer activity against human HL-60(TB) cells assessed as cell growth inhibition; format: functional, cell-based; conditions: dose 1-100 µM, DDE = dose-dependent effect
K562 = experiment: Anticancer activity against human K562 cells assessed as cell growth inhibition; format: functional, cell-based; conditions: dose 1-100 µM, DDE = dose-dependent effect
SR = experiment: Anticancer activity against human SR cells assessed as cell growth inhibition; format: functional, cell-based; conditions: dose 1-100 µM, DDE = dose-dependent effect
EKVX = experiment: Anticancer activity against human EKVX cells assessed as cell growth inhibition; format: functional, cell-based; conditions: dose 1-100 µM, DDE = dose-dependent effect
NCI-H226 = experiment: Anticancer activity against human NCI-H226 cells assessed as cell growth inhibition; format: functional, cell-based; conditions: dose 1-100 µM, DDE = dose-dependent effect
NCI-H322M = experiment: Anticancer activity against human NCI-H322M cells assessed as cell growth inhibition; format: functional, cell-based; conditions: dose 1-100 µM, DDE = dose-dependent effect
NCI-H460 = experiment: Anticancer activity against human NCI-H460 cells assessed as cell growth inhibition; format: functional, cell-based; conditions: dose 1-100 µM, DDE = dose-dependent effect
HCT-116 = experiment: Anticancer activity against human HCT-116 cells assessed as cell growth inhibition; format: functional, cell-based; conditions: dose 1-100 µM, DDE = dose-dependent effect
KM12 = experiment: Anticancer activity against human KM12 cells assessed as cell growth inhibition; format: functional, cell-based; conditions: dose 1-100 µM, DDE = dose-dependent effect
SF-268 = experiment: Anticancer activity against human SF-268 cells assessed as cell growth inhibition; format: functional, cell-based; conditions: dose 1-100 µM, DDE = dose-dependent effect
Malme-3M = experiment: Anticancer activity against human Malme-3M cells assessed as cell growth inhibition; format: functional, cell-based; conditions: dose 1-100 µM, DDE = dose-dependent effect
MDA-MB-435 = experiment: Anticancer activity against human MDA-MB-435 cells assessed as cell growth inhibition; format: functional, cell-based; conditions: dose 1-100 µM, DDE = dose-dependent effect
OVCAR-3 = experiment: Anticancer activity against human OVCAR-3 cells assessed as cell growth inhibition; format: functional, cell-based; conditions: dose 1-100 µM, DDE = dose-dependent effect
OVCAR-4 = experiment: Anticancer activity against human OVCAR-4 cells assessed as cell growth inhibition; format: functional, cell-based; conditions: dose 1-100 µM, DDE = dose-dependent effect
NCI/ADR-RES = experiment: Anticancer activity against human NCI/ADR-RES cells assessed as cell growth inhibition; format: functional, cell-based; conditions: dose 1-100 µM, DDE = dose-dependent effect
ACHN = experiment: Anticancer activity against human ACHN cells assessed as cell growth inhibition; format: functional, cell-based; conditions: dose 1-100 µM, DDE = dose-dependent effect
CAKI-1 = experiment: Anticancer activity against human CAKI-1 cells assessed as cell growth inhibition; format: functional, cell-based; conditions: dose 1-100 µM, DDE = dose-dependent effect
RXF 393 = experiment: Anticancer activity against human RXF 393 cells assessed as cell growth inhibition; format: functional, cell-based; conditions: dose 1-100 µM, DDE = dose-dependent effect
TK-10 = experiment: Anticancer activity against human TK-10 cells assessed as cell growth inhibition; format: functional, cell-based; conditions: dose 1-100 µM, DDE = dose-dependent effect
MCF7 = experiment: Anticancer activity against human MCF7 cells assessed as cell growth inhibition; format: functional, cell-based; conditions: dose 1-100 µM, DDE = dose-dependent effect
Hs-578T = experiment: Anticancer activity against human Hs-578T cells assessed as cell growth inhibition; format: functional, cell-based; conditions: dose 1-100 µM, DDE = dose-dependent effect
BT-549 = experiment: Anticancer activity against human BT-549 cells assessed as cell growth inhibition; format: functional, cell-based; conditions: dose 1-100 µM, DDE = dose-dependent effect
MDA-MB-468 = experiment: Anticancer activity against human MDA-MB-468 cells assessed as cell growth inhibition; format: functional, cell-based; conditions: dose 1-100 µM, DDE = dose-dependent effect
[4] = molecular target: 5-hydroxytryptamine receptor 1B (Homo sapiens) (UniProt P28222); experiment: Binding affinity to 5-HT1B receptor (unknown origin) at 10000 nM by radioligand displacement assay relative to control
Chain of 5-hydroxytryptamine receptor 1B (Homo sapiens) (P28222 whole entry): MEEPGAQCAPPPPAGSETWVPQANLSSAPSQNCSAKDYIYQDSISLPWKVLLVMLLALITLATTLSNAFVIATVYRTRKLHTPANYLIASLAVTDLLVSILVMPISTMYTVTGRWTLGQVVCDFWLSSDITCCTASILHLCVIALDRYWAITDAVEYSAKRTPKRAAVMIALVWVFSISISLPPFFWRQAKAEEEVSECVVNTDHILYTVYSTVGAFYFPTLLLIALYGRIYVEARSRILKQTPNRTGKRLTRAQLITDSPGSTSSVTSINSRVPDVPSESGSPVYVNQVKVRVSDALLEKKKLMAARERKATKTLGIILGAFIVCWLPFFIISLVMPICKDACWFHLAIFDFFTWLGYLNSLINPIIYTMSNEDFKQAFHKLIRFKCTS

[5] = molecular target: 5-hydroxytryptamine receptor 1D (Homo sapiens) (UniProt P28221); experiment: Binding affinity to 5-HT1D receptor (unknown origin) at 10000 nM by radioligand displacement assay relative to control
Chain of 5-hydroxytryptamine receptor 1D (Homo sapiens) (P28221 whole entry): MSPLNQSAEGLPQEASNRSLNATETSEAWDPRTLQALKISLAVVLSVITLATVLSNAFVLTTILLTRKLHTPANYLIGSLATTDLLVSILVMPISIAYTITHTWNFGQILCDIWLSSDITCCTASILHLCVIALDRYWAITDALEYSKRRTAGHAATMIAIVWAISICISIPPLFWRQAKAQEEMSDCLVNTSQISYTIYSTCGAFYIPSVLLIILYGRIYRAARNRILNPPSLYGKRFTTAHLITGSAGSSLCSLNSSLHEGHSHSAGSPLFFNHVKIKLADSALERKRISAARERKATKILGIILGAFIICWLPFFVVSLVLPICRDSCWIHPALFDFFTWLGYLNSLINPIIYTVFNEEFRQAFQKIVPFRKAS

[6] = molecular target: 5-hydroxytryptamine receptor 2B (Homo sapiens) (UniProt P41595); experiment: Binding affinity to 5-HT2B receptor (unknown origin) at 10000 nM by radioligand displacement assay relative to control
Chain of 5-hydroxytryptamine receptor 2B (Homo sapiens) (P41595 whole entry): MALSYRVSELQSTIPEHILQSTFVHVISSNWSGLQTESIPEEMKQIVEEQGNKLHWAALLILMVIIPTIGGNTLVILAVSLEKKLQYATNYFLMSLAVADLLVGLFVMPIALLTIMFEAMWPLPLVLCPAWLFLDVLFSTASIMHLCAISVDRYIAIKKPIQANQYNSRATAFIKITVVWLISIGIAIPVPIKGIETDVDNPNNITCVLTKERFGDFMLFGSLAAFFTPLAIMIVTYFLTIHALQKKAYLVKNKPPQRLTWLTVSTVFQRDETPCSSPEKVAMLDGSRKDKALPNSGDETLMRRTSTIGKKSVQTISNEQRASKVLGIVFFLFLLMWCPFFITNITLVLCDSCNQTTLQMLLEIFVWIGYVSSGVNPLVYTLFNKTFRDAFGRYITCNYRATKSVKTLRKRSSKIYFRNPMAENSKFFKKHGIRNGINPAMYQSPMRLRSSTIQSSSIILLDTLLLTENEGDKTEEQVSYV

[7] = molecular target: 5-hydroxytryptamine receptor 7 (Homo sapiens) (UniProt P34969); experiment: Binding affinity to 5-HT7 receptor (unknown origin) at 10000 nM by radioligand displacement assay relative to control
Chain of 5-hydroxytryptamine receptor 7 (Homo sapiens) (P34969 whole entry): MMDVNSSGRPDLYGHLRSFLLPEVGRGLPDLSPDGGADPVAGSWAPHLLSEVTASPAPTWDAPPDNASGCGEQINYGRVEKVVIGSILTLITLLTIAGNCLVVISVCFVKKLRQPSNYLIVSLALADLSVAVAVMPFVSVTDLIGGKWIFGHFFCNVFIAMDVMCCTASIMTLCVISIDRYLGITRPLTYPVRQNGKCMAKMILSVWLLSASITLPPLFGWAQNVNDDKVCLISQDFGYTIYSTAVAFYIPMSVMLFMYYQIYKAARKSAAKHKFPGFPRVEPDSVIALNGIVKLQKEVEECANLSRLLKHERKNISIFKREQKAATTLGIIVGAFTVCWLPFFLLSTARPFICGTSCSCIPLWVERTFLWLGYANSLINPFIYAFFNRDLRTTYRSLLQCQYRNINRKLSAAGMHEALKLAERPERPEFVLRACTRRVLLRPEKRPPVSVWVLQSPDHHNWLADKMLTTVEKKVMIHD

[8] = molecular target: Beta-2 adrenergic receptor (Homo sapiens) (UniProt P07550); experiment: Binding affinity to beta2 receptor (unknown origin) at 10000 nM by radioligand displacement assay relative to control
Chain of Beta-2 adrenergic receptor (Homo sapiens) (P07550 whole entry, looked up): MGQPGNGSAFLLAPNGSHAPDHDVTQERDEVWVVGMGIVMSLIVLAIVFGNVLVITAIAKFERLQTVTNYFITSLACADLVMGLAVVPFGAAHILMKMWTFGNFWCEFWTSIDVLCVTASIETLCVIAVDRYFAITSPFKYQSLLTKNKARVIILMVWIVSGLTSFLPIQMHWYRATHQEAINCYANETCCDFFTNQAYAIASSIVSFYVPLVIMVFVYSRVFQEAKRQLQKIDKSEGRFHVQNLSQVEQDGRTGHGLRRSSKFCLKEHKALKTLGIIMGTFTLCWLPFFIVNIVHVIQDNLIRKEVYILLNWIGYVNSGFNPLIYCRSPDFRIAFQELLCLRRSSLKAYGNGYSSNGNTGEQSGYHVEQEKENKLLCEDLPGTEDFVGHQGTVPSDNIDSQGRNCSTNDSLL

[9] = molecular target: D(2) dopamine receptor (Homo sapiens) (UniProt P14416); experiment: Binding affinity to D2 receptor (unknown origin) at 10000 nM by radioligand displacement assay relative to control
Chain of D(2) dopamine receptor (Homo sapiens) (P14416 whole entry): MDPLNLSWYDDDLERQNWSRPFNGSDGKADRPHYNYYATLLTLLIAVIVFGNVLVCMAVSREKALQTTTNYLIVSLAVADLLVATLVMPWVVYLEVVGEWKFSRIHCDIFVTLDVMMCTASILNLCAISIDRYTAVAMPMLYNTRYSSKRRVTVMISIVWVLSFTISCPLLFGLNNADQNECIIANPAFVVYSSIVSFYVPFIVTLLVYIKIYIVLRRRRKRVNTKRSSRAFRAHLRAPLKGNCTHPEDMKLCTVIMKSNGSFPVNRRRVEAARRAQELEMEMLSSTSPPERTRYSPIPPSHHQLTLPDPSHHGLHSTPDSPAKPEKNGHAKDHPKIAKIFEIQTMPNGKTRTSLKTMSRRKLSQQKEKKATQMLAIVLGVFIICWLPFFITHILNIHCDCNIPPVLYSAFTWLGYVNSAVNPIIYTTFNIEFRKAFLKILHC

[10] = molecular target: Histamine H2 receptor (Homo sapiens) (UniProt P25021); experiment: Binding affinity to H2 receptor (unknown origin) at 10000 nM by radioligand displacement assay relative to control
Chain of Histamine H2 receptor (Homo sapiens) (P25021 whole entry): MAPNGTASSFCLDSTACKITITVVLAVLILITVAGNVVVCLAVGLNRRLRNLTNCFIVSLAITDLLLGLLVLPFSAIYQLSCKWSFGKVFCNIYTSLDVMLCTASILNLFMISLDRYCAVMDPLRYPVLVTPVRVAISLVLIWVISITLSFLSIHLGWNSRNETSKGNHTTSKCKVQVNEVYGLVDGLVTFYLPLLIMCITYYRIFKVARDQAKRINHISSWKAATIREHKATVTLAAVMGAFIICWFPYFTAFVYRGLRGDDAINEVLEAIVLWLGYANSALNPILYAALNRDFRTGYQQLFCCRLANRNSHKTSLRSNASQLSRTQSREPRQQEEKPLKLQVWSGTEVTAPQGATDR

[11] = molecular target: Kappa-type opioid receptor (Homo sapiens) (UniProt P41145); experiment: Binding affinity to KOR receptor (unknown origin) at 10000 nM by radioligand displacement assay relative to control
Chain of Kappa-type opioid receptor (Homo sapiens) (P41145 whole entry): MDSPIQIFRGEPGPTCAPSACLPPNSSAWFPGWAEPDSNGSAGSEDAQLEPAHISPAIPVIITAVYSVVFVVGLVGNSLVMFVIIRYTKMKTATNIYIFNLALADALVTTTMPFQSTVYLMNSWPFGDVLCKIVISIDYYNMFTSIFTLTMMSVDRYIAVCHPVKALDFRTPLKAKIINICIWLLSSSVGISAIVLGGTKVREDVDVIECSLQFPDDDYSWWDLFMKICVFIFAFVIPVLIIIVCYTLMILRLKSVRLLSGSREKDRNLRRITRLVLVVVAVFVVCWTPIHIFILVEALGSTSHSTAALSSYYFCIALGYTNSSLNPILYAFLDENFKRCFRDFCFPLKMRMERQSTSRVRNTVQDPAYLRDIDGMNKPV

[12] = molecular target: Muscarinic acetylcholine receptor M4 (Homo sapiens) (UniProt P08173); experiment: Binding affinity to M4 receptor (unknown origin) at 10000 nM by radioligand displacement assay relative to control
[13] = molecular target: Alpha-2C adrenergic receptor (Homo sapiens, UniProt P18825); experiment: Binding affinity to alpha2C receptor (unknown origin) by radioligand displacement assay
Chain of Alpha-2C adrenergic receptor (P18825 whole entry): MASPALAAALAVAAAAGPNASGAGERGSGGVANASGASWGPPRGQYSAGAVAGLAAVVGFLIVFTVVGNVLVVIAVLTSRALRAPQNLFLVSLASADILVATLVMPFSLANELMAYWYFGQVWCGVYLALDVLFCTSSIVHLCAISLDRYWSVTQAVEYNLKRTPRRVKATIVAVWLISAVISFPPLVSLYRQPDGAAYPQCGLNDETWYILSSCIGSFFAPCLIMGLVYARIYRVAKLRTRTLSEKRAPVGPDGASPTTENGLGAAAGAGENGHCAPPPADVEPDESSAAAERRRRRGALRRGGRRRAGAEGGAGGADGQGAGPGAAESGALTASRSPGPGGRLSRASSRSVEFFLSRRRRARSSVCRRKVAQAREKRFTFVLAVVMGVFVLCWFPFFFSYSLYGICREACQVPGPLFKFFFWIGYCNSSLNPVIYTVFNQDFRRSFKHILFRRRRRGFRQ

[14] = molecular target: Sodium-dependent dopamine transporter (Homo sapiens, UniProt Q01959); experiment: Binding affinity to DAT receptor (unknown origin) by radioligand displacement assay
Chain of Sodium-dependent dopamine transporter (Q01959 whole entry): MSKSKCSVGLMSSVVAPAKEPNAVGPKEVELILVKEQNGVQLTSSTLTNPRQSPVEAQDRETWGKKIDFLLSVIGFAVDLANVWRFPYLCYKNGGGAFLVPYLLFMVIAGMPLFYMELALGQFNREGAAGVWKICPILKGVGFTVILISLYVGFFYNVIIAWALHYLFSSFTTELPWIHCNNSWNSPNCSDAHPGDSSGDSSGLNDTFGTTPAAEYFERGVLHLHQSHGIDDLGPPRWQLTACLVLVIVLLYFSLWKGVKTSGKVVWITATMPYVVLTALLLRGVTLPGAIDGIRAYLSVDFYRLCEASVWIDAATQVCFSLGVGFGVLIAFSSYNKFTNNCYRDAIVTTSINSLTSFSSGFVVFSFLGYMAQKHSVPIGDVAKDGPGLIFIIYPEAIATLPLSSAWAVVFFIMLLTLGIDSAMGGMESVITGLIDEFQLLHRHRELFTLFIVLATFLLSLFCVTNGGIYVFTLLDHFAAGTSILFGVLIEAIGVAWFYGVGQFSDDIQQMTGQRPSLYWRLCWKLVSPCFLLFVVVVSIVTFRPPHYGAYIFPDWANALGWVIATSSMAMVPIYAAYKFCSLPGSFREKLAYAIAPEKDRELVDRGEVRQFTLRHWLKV

Histamine H1 receptor = Histamine H1 receptor (Homo sapiens, UniProt P35367); experiment: Binding affinity to H1 receptor (unknown origin) by radioligand displacement assay
Chain of Histamine H1 receptor (P35367 whole entry): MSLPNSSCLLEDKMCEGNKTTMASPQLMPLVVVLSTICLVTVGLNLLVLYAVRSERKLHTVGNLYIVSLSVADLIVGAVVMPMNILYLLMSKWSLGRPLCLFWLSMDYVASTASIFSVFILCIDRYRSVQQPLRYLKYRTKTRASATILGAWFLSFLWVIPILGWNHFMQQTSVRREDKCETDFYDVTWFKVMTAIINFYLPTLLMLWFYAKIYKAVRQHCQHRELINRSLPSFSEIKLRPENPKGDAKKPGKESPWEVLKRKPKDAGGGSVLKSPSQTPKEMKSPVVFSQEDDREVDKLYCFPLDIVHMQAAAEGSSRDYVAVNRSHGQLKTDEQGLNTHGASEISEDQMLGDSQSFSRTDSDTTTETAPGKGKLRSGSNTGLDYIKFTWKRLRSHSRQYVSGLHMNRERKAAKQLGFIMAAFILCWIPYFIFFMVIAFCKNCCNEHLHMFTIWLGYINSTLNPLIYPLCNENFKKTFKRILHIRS

[15] = mouse, in vivo, ip, 50 mg/kg, 0.5 h
[16] = mouse, in vivo, ip, 50 mg/kg, 48 h

`N=c1c2c(-c3ccccc3)c(-c3ccccc3)n(Cc3ccccc3)c2ncn1[C@H]1CC[C@H](O)CC1` [ML-246] showed an IC50 (PC-3M; read-out: IC50) of 200 nM, an IC50 (PC-3M; read-out: pIC50 (converted)) of 178 nM and a half-life at 1 h [1] of 2 h. The Cmax [2] was 0.91 µM, the AUC [3] was 6.08 µM·h and the Activity (HL-60(TB)) was “Dde”. For the same molecule, the Activity (K562) was “Dde”, the Activity (SR) was “Dde” and the Activity (EKVX) was “Dde”. The Activity (NCI-H226) was “Dde”, the Activity (NCI-H322M) was “Dde” and the Activity (NCI-H460) was “Dde”. For the same molecule, the Activity (HCT-116) was “Dde”, the Activity (KM12) was “Dde” and the Activity (SF-268) was “Dde”. For the same molecule, the Activity (Malme-3M) was “Dde”, the Activity (MDA-MB-435) was “Dde” and the Activity (OVCAR-3) was “Dde”. For the same molecule, the Activity (OVCAR-4) was “Dde”, the Activity (NCI/ADR-RES) was “Dde” and the Activity (ACHN) was “Dde”. For the same molecule, the Activity (CAKI-1) was “Dde”, the Activity (RXF 393) was “Dde” and the Activity (TK-10) was “Dde”. The Activity (MCF7) was “Dde”, the Activity (Hs-578T) was “Dde” and the Activity (BT-549) was “Dde”. The Activity (MDA-MB-468) was “Dde”, the Activity [4] was less than 50% and the Activity [5] was less than 50%. The Activity [6] was less than 50%, the Activity [7] was less than 50% and the Activity [8] was less than 50%. For the same molecule, the Activity [9] was less than 50%, the Activity [10] was less than 50% and the Activity [11] was less than 50%. For the same molecule, the Activity [12] was less than 50%, the Ki [13] was 1210 nM and the Ki [14] was 3410 nM. It also gave a Ki (Histamine H1 receptor) of 3560 nM, a Cmax [15] of 20.3 µM and an AUC [16] of 231.77 µM·h.
